# From PubChem BioAssay
# Calls of active or inactive are those of the source.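 The calls were made as follows, unless noted: active = GFP response above 150% of the DMSO level; inconclusive = fewer than 70 events counted for a yeast strain; inactive = the rest.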
# Key:
# [1] = RPL19A-GFP modulators, yeast TOR pathway, confirmation, cell-based, S. cerevisiae, flow cytometry, cherry picks, mother/daughter gates (AID 2270;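 active = GFP response below 50% of the DMSO control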); conditions: S. cerevisiae RPL19A-GFP strain, 3 h, at 10 µM, stronger effect = lower value, 100 = same GFP as DMSO wells
# [2] = LAP4-GFP expression modulators in yeast, confirmation, cell-based, cherry picks, flow cytometry, mother/daughter gates (AID 2271;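 active = GFP response above 150% of the DMSO control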;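 also: ratio of sample to DMSO plate mean so 100% equals DMSO level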); conditions: S. cerevisiae LAP4-GFP strain, 3 h, at 10 µM, stronger effect = higher value, 100 means same as DMSO control
# Summary of the method: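 Test system: GFP-fusion yeast strain. Medium: synthetic complete (SC) yeast growth medium. Timing: 3 h treatment at 30 °C with rotation. Measured by: GFP by flow cytometry. Control set: positive rapamycin (400 ng/mL), negative DMSO.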
# [3] = modulators of MEP2-GFP levels in yeast, confirmation, S. cerevisiae, flow cytometry GFP, cherry picks (AID 2272;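 active = GFP response above 150% of the DMSO control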;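 also: ratio of well signal to plate DMSO mean so 100% equals DMSO level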); conditions: S. cerevisiae MEP2-GFP strain, 3 h, at 10 µM, stronger effect = higher value
# [4] = AGP1-GFP expression modulators, hit retest, confirmation, cell-based, flow cytometry, S. cerevisiae, cherry picks (AID 2273);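 also: median GFP channel fluorescence over the whole cell population gate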; conditions: S. cerevisiae AGP1-GFP strain, 3 h, at 10 µM
# [5] = modulators of CIT2-GFP expression in yeast, confirmation, S. cerevisiae, GFP fusion, cherry picks, mother/daughter gates (AID 2274); conditions: S. cerevisiae CIT2-GFP strain, flow cytometry, 3 h, at 10 µM, stronger effect = higher value
# [6] = measured here: daughter cell gate
# [7] = measured here: mother cell gate
# [8] = measured here: daughter cell gate response
# [9] = measured here: mother cell gate response
Structure (SMILES),GFP response vs DMSO [1],"GFP response vs DMSO [1, 6] [%]","GFP response vs DMSO [1, 7] [%]",GFP response relative to DMSO [2],"GFP response relative to DMSO [2, 8] [%]","GFP response relative to DMSO [2, 9] [%]",GFP response vs DMSO [3],"GFP response, % of DMSO [4]","GFP response, % of DMSO [5]","GFP response, % of DMSO [5, 6] [%]","GFP response, % of DMSO [5, 7] [%]"
O=C1c2cccc3cccc(c23)C(=O)N1c1nccs1,103% (inactive),102,104,116% (inactive),117,112,133% (inactive),106% (inactive),130% (inactive),132,131
CC1=CCC(C(=O)O)C(C(=O)Nc2ccc(-c3nc4ccc(C)cc4s3)cc2)C1 (stereo unspecified),99.2% (inactive),100,100,96.1% (inactive),96.6,96.2,98.8% (inactive),101% (inactive),112% (inactive),110,113
O=[N+]([O-])c1cc(F)c2cccnc2c1O,98.7% (inactive),93.3,96.7,219% (active),176,204,126% (inactive),125% (inactive),107% (inactive),101,104
N#Cc1cc(Sc2ccccn2)c([N+](=O)[O-])cc1C#N,107% (inactive),110,106,121% (inactive),123,118,143% (inactive),106% (inactive),123% (inactive),125,120
C=CCn1c(C)c(/C=C/c2cc[n+](C)cc2)c2ccccc21,99.6% (inactive),99.8,98.1,133% (inactive),136,129,147% (inactive),101% (inactive),141% (inactive),142,139
CCc1cc(=O)oc2c(CN3CCCC3)c(O)c(Cl)cc12,97.6% (inactive),101,95.8,104% (inactive),105,100,110% (inactive),98.4% (inactive),107% (inactive),105,102
O=C1C(CSCc2ccccc2)NC(=S)N1c1ccccc1 (stereo unspecified),102% (inactive),102,101,122% (inactive),120,128,98.8% (inactive),98.1% (inactive),99.7% (inactive),102,94.7
CC1CCN(S(=O)(=O)c2cccc(C(=O)Nc3nccs3)c2)CC1,101% (inactive),101,101,92.6% (inactive),95.6,93.1,100% (inactive),95.4% (inactive),107% (inactive),105,105
Cc1cc(C)c2c(c1)/C(=C/C(=O)c1ccc(Br)s1)C(=O)N2,104% (inactive),102,103,99.5% (inactive),101,102,105% (inactive),97.8% (inactive),94.4% (inactive),93.8,94.4
Cc1cc(NCCCN2CCOCC2)n2nc(C)c(-c3ccccc3)c2n1,95.8% (inactive),94.7,94.4,100% (inactive),97.5,100,99.3% (inactive),100% (inactive),101% (inactive),101,100
Cc1ccc2[nH]c3c(=O)n(CC(=O)N4CCN(C)CC4)ncc3c2c1,95% (inactive),93.4,96.2,95.4% (inactive),96,96.1,98.3% (inactive),99.3% (inactive),101% (inactive),103,101
NC(=O)COc1ccc(C(=O)/C=C2/C(=O)Nc3ccccc32)cc1,94% (inactive),93.4,81,95.4% (inactive),91.2,96.1,94.1% (inactive),107% (inactive),101% (inactive),103,101
COC(=O)C1CCN(C(=O)COC(=O)CCc2nc3ccccc3c(=O)[nH]2)CC1,98.8% (inactive),99.6,99.8,97.7% (inactive),97.9,96.5,99.5% (inactive),98% (inactive),99.3% (inactive),102,95.6
CCOc1ccc(S(=O)(=O)N2CCc3ccccc3C2)cc1,99.7% (inactive),97.8,100,101% (inactive),95,102,97.5% (inactive),96.2% (inactive),92.1% (inactive),92.7,91
Oc1ccccc1/C=N/c1c(-c2ccco2)nc2ccccn12,99.5% (inactive),98.1,100,93.8% (inactive),97.2,97.2,100% (inactive),102% (inactive),102% (inactive),99.7,102
COc1ccc(NC(=O)C2CCN(S(=O)(=O)c3ccc(OC)c(OC)c3)CC2)c(OC)c1,90.6% (inactive),92,89,99.5% (inactive),99.1,102,107% (inactive),100% (inactive),103% (inactive),97.4,105
COc1ccc(N2CCN(C(=O)c3ccc(Br)cc3)CC2)c([N+](=O)[O-])c1,114% (inactive),80.2,102,208% (active),131,192,132% (inactive),153% (active),105% (inactive),82.5,90.8
Cc1cc(N=Nc2ccccc2C(=O)O)c(C)c(C)c1O,99.8% (inactive),99.4,99.3,108% (inactive),109,108,114% (inactive),98.4% (inactive),126% (inactive),129,125
O=C1c2ccccc2C2=Nc3ccccc3SC(c3cccc(F)c3)C12 (stereo unspecified),102% (inactive),98.4,102,106% (inactive),108,102,139% (inactive),103% (inactive),117% (inactive),106,106
Cc1cc(NC(=O)c2cccnc2Cl)ccc1NC(=O)c1cc2ccccc2o1,98% (inactive),97.1,94.5,103% (inactive),101,104,105% (inactive),98.8% (inactive),103% (inactive),97.4,103
CCCn1c(=O)c(C(=O)NCc2ccc(OC)c(OC)c2)c(O)c2ccccc21,98% (inactive),97.6,97.6,102% (inactive),102,103,107% (inactive),95% (inactive),101% (inactive),97.2,101
CCOC(=O)C1=C(Cc2ccc(Cl)cc2)C(=O)c2ccccc2C1=O,99.1% (inactive),98.5,98.1,112% (inactive),107,111,104% (inactive),97.3% (inactive),99.3% (inactive),102,94.5
CCOC(=O)C(N)CSC1CC(=O)N(c2ccc(C(=O)OC)cc2)C1=O (stereo unspecified),98% (inactive),98.4,98.7,102% (inactive),102,101,100% (inactive),98.1% (inactive),98.3% (inactive),99.1,97.3
CC(=O)Nc1ccc(NC(=O)CSc2ncc(C(=O)Nc3ccccc3)c(=O)n2C)cc1,96.6% (inactive),97.1,99.1,97% (inactive),97.5,97.3,96.8% (inactive),103% (inactive),105% (inactive),103,104
COc1ccc(COC(=O)c2n[nH]c3ccccc23)cc1F,98.4% (inactive),96.7,98.2,97.4% (inactive),98.7,99.3,102% (inactive),95% (inactive),106% (inactive),108,104
CCN(Cc1ccccc1)S(=O)(=O)c1ccc(C(=O)Nc2nnc(C3CC3)o2)cc1,98% (inactive),97,98.6,106% (inactive),105,104,99.5% (inactive),96.9% (inactive),99.3% (inactive),100,96.8
